{"data": "Assay results from different studies", "organism": "Staphylococcus aureus", "read-out": "microbial growth", "note": "Compare with care: the assays were run in different laboratories."}
{"SMILES": "COc1cc(OC)c2cc(C(=O)NCc3ccc(C)cc3)cc(O)c2c1", "test": "broth dilution", "system": "ATCC29213 MSSA", "MIC": "32 µg/mL"}
{"SMILES": "C[C@@H](O)[C@H]1C(=O)N2C(C(=O)O)=C(S[C@@H]3CN[C@H](C(=O)N(C)C)C3)[C@H](C)[C@H]12", "test": "broth dilution", "system": "ATCC29213", "MIC": "32 µg/mL"}
{"SMILES": "CCC1(C)CC(OC(=O)CSc2nnc(N)[nH]2)C2(C)C(C)CCC3(CCC(=O)C32)C(C)C1O (stereo not shown)", "MIC": "0.5 µg/mL"}
{"SMILES": "Clc1ccccc1NCc1ccc(Oc2ccccn2)cc1", "MIC": "1.6 µg/mL"}
{"SMILES": "C/C=C(\\C)c1cc(O)c(C)c(OC(=O)c2c(C)c(Cl)c(O)c(Cl)c2O)c1", "test": "broth dilution", "system": "ATCC29213", "MIC": "4 µg/mL"}
{"SMILES": "Cc1ccc(C)n1-c1ccc(-c2nnc(-c3cccc([N+](=O)[O-])c3)[nH]2)cc1", "test": "broth dilution", "system": "ATCC11632", "conditions": "18 h", "MIC": "8 µg/mL"}
{"SMILES": "CC(C)Oc1c(NC(=O)c2ccc(NC(=O)[C@H](CC(N)=O)NC(=O)c3ccc(NC(=O)c4ccc5c(c4)COC5=O)cc3)cc2)ccc(C(=O)Nc2ccc(C(=O)O)cc2)c1O", "system": "ATCC29213", "MIC": "1 µg/mL"}
{"SMILES": "CN1CCC(CNc2ccc3ncc(-c4cccc(OC(F)(F)F)c4)n3n2)CC1", "system": "NCTC8325", "MIC": "> 30 µM"}
{"SMILES": "C/C=C(\\C)c1cc(OC(=O)c2c(O)c(C)c(O)c(Cl)c2/C(C)=C/C)c(C)c(O)c1C(=O)O", "test": "broth dilution", "system": "745524", "MIC": "32 µg/mL"}
{"SMILES": "CC(C)c1cnn2c(NCc3ccccc3)cc(NCCCCCCN)nc12", "system": "NCTC8325", "MIC": "> 30 µM"}
{"SMILES": "O=C1NC(=S)N/C1=C\\c1c2ccccc2c(-c2ccc(N(c3ccccc3)c3ccccc3)cc2)c2ccccc12", "test": "broth dilution", "system": "ATCC6538", "MIC": "> 1000 µg/mL"}
{"SMILES": "O=C(Nc1ccc(OC(F)(F)F)cc1)c1sccc1NCc1ccnc2ccccc12", "system": "NCTC8325", "MIC": "> 30 µM"}
{"SMILES": "CCOc1ccc(-c2nc3ccccc3n2Cc2ccccc2)cc1", "test": "broth dilution", "system": "ATCC29213 MSSA", "MIC": "64 µg/mL"}
{"SMILES": "CNC(=O)c1cc(Oc2ccc(NC(=O)NC34CC5CC(CC(C5)C3)C4)cc2)ccn1", "system": "NCTC8325", "MIC": "> 100 µM"}
{"SMILES": "O=C1NN=C(N=Cc2ccccc2O)C1=NNn1c(-c2ccccc2)nc2ccccc2c1=O", "test": "broth dilution", "conditions": "24 h", "MIC": "111 µM"}
{"SMILES": "C[C@]1(O)C[C@@H](c2nc(-c3ccc4ccc(-c5ccccc5)nc4c3)c3c(N)nccn32)C1", "system": "NCTC8325", "MIC": "> 30 µM"}
{"SMILES": "NC[C@@H]1O[C@H](O[C@H]2[C@@H](O)[C@H](O[C@@H]3[C@@H](O)[C@H](N)C[C@H](N)[C@H]3O[C@H]3O[C@H](CN)[C@@H](O)[C@H](O)[C@H]3N)O[C@@H]2CO)[C@H](N)[C@@H](O)[C@@H]1O", "system": "USA300", "MIC": "5 µg/mL"}
{"SMILES": "Oc1ccccc1-c1nc2ccccc2[nH]1", "test": "broth dilution", "system": "ATCC29213 MSSA", "MIC": "256 µg/mL"}
{"SMILES": "Cc1ccc(F)c(NC(=O)Nc2ccc(-c3cccc4[nH]nc(N)c34)cc2)c1", "system": "NCTC8325", "MIC": "> 30 µM"}
{"SMILES": "CNc1cccc2cc(C(=O)NCCc3cccc(C(=O)O)c3)c(=O)[nH]c12", "system": "ATCC29213", "MIC": "> 64 µg/mL"}
{"SMILES": "O=S(=O)(c1cccc2cnccc12)N1CCCNCC1", "system": "NCTC8325", "MIC": "> 30 µM"}
{"SMILES": "CC(C)Oc1c(NC(=O)c2ccc(NC(=O)[C@H](CC(N)=O)NC(=O)c3ccc(NC(=O)c4ccc(C#N)cc4)cc3)cc2)ccc(C(=O)Nc2ccc(C(=O)O)cc2)c1O", "system": "ATCC29213", "MIC": "0.25 µg/mL"}
